Bioassay records: PubChem, several laboratories
Sampled rows, rich in hits. Any-hit rate of the full collection: about 4.1%.
hERG rescue: compounds protecting human hERG from proarrhythmic drug block | hit rate 0.51% among 310,000 | activation (rescue from dofetilide block), less the hit threshold, % at 10 µM | AID 1511 | Q12809 | CHO-hERG, FluxOR thallium flux, dofetilide IC70 present;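 active = activation above the mean of controls blocked by dofetilide plus 5 SD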;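 also: thallium influx through hERG after potassium depolarization seen as dye fluorescence rise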
KCNQ1 act: potentiates or activates the human KCNQ1 potassium channel. P51787. CHO-K1 KCNQ1, thallium flux FluxOR fluorescence; hits give high values. B-score at 10 µM. hit rate 0.35% among 310,000;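 active = fluorescence ratio B-score, a plate-corrected score, at least three library SD, with initial intensity B-score within 5 SD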
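System: Stable KCNQ1 CHO-K1 line | Incubation: 90 min dye loading and 20 min compound exposure, both at room temperature | Measure: Ratio B score | Medium: Assay buffer for compound exposure, DMSO matched across wells | Compound dosing: Single-concentration screen | Probe or stimulus: K+/Tl+ depolarizing stimulus | Measured by: Kinetic FluxOR fluorescence, 10 s baseline plus 110 s post-stimulus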
Cl transport mod: KCC2 (human) Cl- transport modulation; Q9H2X9; KCC2 cells, thallium flux FluoZin-2 fluorescence; B-score of Tl+ flux slope (higher = more flux/activation; lower = inhibition) at 10 µM; hit rate 2.2% among 190,000; AID 1456;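 active = thallium flux slope and its plate-corrected score both differing from the plate sample mean at a set confidence after two filtering rounds, in either direction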;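 also: slope of fluorescence scaled to starting intensity during 10 to 20 s after thallium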
Target sequence (Q9H2X9 whole entry, looked up): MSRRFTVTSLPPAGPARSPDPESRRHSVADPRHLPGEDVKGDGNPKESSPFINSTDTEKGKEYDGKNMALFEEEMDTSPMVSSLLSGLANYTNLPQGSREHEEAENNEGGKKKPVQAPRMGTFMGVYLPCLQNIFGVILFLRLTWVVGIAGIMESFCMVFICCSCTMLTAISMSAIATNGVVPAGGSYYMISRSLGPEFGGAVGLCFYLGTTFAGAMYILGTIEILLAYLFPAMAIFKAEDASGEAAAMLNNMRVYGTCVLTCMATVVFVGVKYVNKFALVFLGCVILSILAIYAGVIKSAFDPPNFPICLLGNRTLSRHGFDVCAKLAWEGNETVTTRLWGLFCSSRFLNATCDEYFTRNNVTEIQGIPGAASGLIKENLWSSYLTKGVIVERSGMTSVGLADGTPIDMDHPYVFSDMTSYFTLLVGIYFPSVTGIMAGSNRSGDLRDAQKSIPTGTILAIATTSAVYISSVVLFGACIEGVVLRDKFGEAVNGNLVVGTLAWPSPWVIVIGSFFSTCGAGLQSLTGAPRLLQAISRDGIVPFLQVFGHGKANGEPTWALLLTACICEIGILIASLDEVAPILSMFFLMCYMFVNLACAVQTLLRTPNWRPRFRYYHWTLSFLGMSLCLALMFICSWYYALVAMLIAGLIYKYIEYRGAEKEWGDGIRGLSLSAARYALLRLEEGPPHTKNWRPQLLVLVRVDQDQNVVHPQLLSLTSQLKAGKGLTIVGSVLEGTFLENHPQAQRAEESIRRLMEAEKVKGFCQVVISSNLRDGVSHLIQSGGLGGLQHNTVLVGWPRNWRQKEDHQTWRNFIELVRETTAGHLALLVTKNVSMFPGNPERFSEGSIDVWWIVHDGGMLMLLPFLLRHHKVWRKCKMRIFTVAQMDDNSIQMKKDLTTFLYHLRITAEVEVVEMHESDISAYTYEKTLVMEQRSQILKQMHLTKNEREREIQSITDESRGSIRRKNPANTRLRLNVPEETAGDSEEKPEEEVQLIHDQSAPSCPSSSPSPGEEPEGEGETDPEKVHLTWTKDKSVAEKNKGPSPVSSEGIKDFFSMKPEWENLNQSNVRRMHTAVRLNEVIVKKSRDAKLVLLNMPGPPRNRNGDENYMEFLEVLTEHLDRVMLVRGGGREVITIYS
KCNQ1 inh: blocks the human KCNQ1 potassium channel. P51787. CHO-K1 KCNQ1, FluxOR thallium flux fluorescence; hits give high values. B-score at 10 µM. hit rate 1.3% among 310,000;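 active = compounds whose thallium flux B-score, printed positive for inhibition, exceeds three library SD while starting fluorescence stays within three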;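 also: channel opened by potassium depolarization with thallium stimulus after 20 min compound exposure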
KCNK9 inh: human KCNK9 channel inhibition. B-score at 10 µM. HEK293 KCNK9, FluxOR thallium flux fluorescence; hits give low values. hit rate 1.2% among 310,000;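 active = ratio B-score over 3 SD below the library mean, with starting fluorescence within 5 SD of its mean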;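 also: negative B-score means less thallium flux so channel inhibition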
KCNK3 block: human KCNK3 channel inhibition, primary screen; B-score at 10 µM; CHO-KCNK3 thallium flux, FluxOR fluorescence; hits give low values; AID 602410; hit rate 0.84% among 340,000;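 active = B-score under library mean minus 4 SD, starting fluorescence ratio at most library mean plus 5 SD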;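 also: more negative B-score means stronger inhibition of thallium flux through KCNK3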
KCC2 sec1: KCC2 (human) modulation, secondary assay; shares compounds with Cl transport mod; HEK293-KCC2, thallium flux, FluoZin2 fluorescence; hits give high values; normalised thallium flux (F/F0 slope) at 10 µM; hit rate 15% among 3,700; AID 1713;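 active = thallium flux slope above the same plate's solvent-only control mean plus 3 SD; inconclusive = the two replicate wells disagree; inactive = no significant difference from solvent-only control wells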
KCC2 bumet counter: thallium flux despite bumetanide block in KCC2 cells, secondary assay 3; shares compounds with Cl transport mod; AID 1714; hit rate 49% among 3,700; HEK293-KCC2 + bumetanide/ouabain, thallium flux FluoZin2; hits give high values; normalized thallium flux at 10 µM;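 active = thallium entry rate above the same plate's blocked-transporter control wells by more than 3 SD; inconclusive = the two repeat wells disagree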;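 also: raw slope of fluorescence over initial fluorescence between 10 and 20 s after thallium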
KCC2 sec2: KCC2 (human) modulation, second secondary assay. HEK293-KCC2, thallium flux FluoZin2 fluorescence; actives lie on both sides; F/F0 rise rate, 10–20 s post-thallium. normalized thallium flux at 10 µM. shares compounds with Cl transport mod. AID 1715. hit rate 23% among 3,700;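 active = thallium flux slope more than 3 SD above or below the plate's solvent-only control mean, mostly below; inconclusive = the two repeat wells disagreed; inactive = no significant shift from solvent-only controls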;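 also: raw slope with 0.1% DMSO as baseline and bumetanide as block control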
HEK counter1: counter-screen for KCC2 modulators: effect in parental HEK293 cells. shares compounds with Cl transport mod. thallium flux FluoZin2, ouabain; baseline-ratio fluorescence slope, 10–20 s after thallium. thallium flux rate (normalised fluorescence) at 10 µM. hit rate 46% among 3,700;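 active = thallium flux rate significantly above the same plate's solvent-only control wells, beyond their mean plus 3 SD; inconclusive = the two replicate wells gave conflicting results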
KCC2 ouabain: confirmation of human KCC2 modulators with ouabain. shares compounds with Cl transport mod. HEK293-KCC2, thallium flux FluoZin2 fluorescence; bidirectional: low = inhibitor, high = activator. raw Tl+ flux slope (below DMSO = inhibition, above = activation) at 10 µM. hit rate 48% among 3,700. AID 1717;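 active = thallium flux slope beyond 3 SD from same-plate DMSO control mean in most replicates, usually higher, sometimes lower; inconclusive = repeat tests gave conflicting results; inactive = no significant difference from controls in most replicates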;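 also: slope of initial-normalized fluorescence between seconds 10 and 20 after thallium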
HEK counter2: parental HEK flux effect, counter-screen 2; shares compounds with Cl transport mod; HEK293 parental, thallium flux FluoZin-2 fluorescence slope; thallium flux slope at 10 µM; hit rate 33% among 3,700; AID 1718;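 active = thallium flux slope above the same plate's solvent-control mean plus 3 SD in both duplicate wells; inconclusive = duplicate wells that disagreed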;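 also: run without ouabain in cells lacking the KCC2 cotransporter; slope of fluorescence scaled to its starting value between 10 and 20 s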
Numbers without * were called inactive; i = inactive; ? = inconclusive; / = no result shown.

SMILES | hERG rescue | KCNQ1 act | Cl transport mod | KCNQ1 inh | KCNK9 inh | KCNK3 block | KCC2 sec1 | KCC2 bumet counter | KCC2 sec2 | HEK counter1 | KCC2 ouabain | HEK counter2
O=C(O)CNC(=S)N(Cc1ccccc1Cl)C1CCCC1 | -19 | i | 0.56 | i | i | i | / | / | / | / | / | /
Cc1ccc(NC(=S)N=Nc2c(O)[nH]c3ccccc23)cc1 | -5 | i | 4.3* | i | i | i | 0.0076 | 0.018* | 0.033 | 0.02* | 0.032* | 0.013*
N#Cc1ccc(C23CC4(C2)[C@H](CN(Cc2ccc(-c5ccccc5)cc2)[C@@H]4c2ccccc2)C3c2ccccc2)cc1 (stereo partly drawn) | -12 | i | 3.7* | i | i | i | 0.015 | 0.0049 | 0.026 | 0.0075 | 0.016 | 0.01
CC(=O)NCCC(=O)Nc1cc(S(=O)(=O)N2CCCCC2)ccc1N1CCN(C)CC1 | -9 | i | / | i | i | i | / | / | / | / | / | /
COc1cccc(NC(=O)COC(=O)CCSc2ccccc2)c1 | / | / | / | / | / | i | / | / | / | / | / | /
Cc1cccc(N2CCN(C(=O)Cn3ccc4ccccc4c3=O)CC2)c1C | -8 | i | -4.5* | i | i | i | 0.007 | 0.0041 | 0.023* | 0.0069 | 0.016* | 0.0097
CC(=O)c1ccc(Sc2ccccc2)c([N+](=O)[O-])c1 | -10 | i | -0.49 | i | i | i | / | / | / | / | / | /
Cc1cc2c(cc1C)-c1nnc(-c3ccc4ccccc4n3)n1C(C)(C)C2 | -7 | i | -5* | i | i | / | 0.0065 | 0.0052 | 0.03 | 0.008 | 0.019 | 0.011
CCCCC(=O)NNC(=S)NC(=O)c1ccc(C)cc1 | -7 | i | 39* | i | i | i | 0.025* | 0.064* | 0.053* | 0.052* | 0.052* | 0.056*
S=c1[nH]nc(-c2ccccn2)n1/N=C/c1ccc(Cl)c(Cl)c1 | -10 | i | 41* | i | i | i | 0.0056 | 0.11* | 0.054* | 0.041* | 0.067* | 0.031*
CCN(CC)c1ccc2cc(C(=O)Nc3ccccn3)c(=O)oc2c1 | -7 | i | i | i | i | i | 0.0031* | ? | 0.016* | 0.0037* | 0.0054* | 0.0065*
O=C(NC(=S)N1CCCCC1CO)c1cccs1 (stereo not drawn) | / | / | / | / | / | i | / | / | / | / | / | /
Cc1ccc([C@@H]2[C@@H]3C(=O)N(c4ccccc4)C(=O)[C@@H]3[C@]3(C)C(=O)N(CC4CC4)CC(=O)N23)o1 | -6 | i | / | i | i | i | / | / | / | / | / | /
CSc1ccc(NC(=O)NCCN2CCc3ccccc3C2)cc1 | -12 | i | -3.9* | i | i | i | 0.014 | 0.0051 | 0.025* | 0.0072 | 0.015 | 0.0099
C=CCc1ccccc1OCCOc1ccc([N+](=O)[O-])cc1/C=N/NC(N)=O | -9 | i | -0.47 | i | i | i | / | / | / | / | / | /
O=C(NC(=S)Nc1ccccn1)c1ccccc1 | -6 | i | 9.1* | i | i | i | 0.0097 | 0.017* | 0.04 | ? | 0.027* | 0.012
COCCNC(=S)N1CCC(Cc2ccccc2)CC1 | -5 | i | -4.2* | i | i | i | 0.0078 | 0.0061 | 0.032 | 0.0039 | 0.015* | 0.011
COCCn1c(C)cc(/C=C2\NC(=S)N(C)C2=O)c1C | -6 | i | 1.2 | i | i | i | / | / | / | / | / | /
COc1cccc(NC(=O)CN(C)C(=O)c2ccc(NC3CC3)c([N+](=O)[O-])c2)c1 | / | / | / | / | / | i | / | / | / | / | / | /
O=C1c2ccccc2C(Nc2ccc(S(=O)(=O)N3CCCCCC3)cc2)N1Cc1ccco1 (stereo not drawn) | -15 | i | -5.5* | i | i | -8.7* | 0.0088 | 0.0052 | 0.033 | 0.007 | 0.016* | 0.01
COc1ccc([N+](=O)[O-])cc1N(CC(=O)N1CCOCC1)S(C)(=O)=O | -3 | i | -0.52 | i | i | i | / | / | / | / | / | /
CCCCNc1cc(C(=O)O)cc(S(N)(=O)=O)c1Oc1ccccc1 | -14 | i | -6.4* | i | i | i | 0.0063 | 0.0046 | 0.023* | 0.0064 | 0.013* | 0.0094
Cc1cc(NC(=O)c2ccccc2)n(-c2ccccc2)n1 | -15 | i | 0.43 | i | i | i | / | / | / | / | / | /
Cc1cccc(N/C(=N\S(=O)(=O)c2ccccc2)C(F)(F)F)c1 | -4 | i | / | i | i | i | 0.0053 | ? | 0.029 | 0.01* | 0.02 | 0.011
C=CCn1c(SCCCc2ccccc2)nc2c1c(=O)[nH]c(=O)n2C | -7 | i | -3.7* | i | i | i | 0.0073 | 0.0044 | 0.033 | ? | 0.019 | 0.01
SMILES | hERG rescue | KCNQ1 act | Cl transport mod | KCNQ1 inh | KCNK9 inh | KCNK3 block | KCC2 sec1 | KCC2 bumet counter | KCC2 sec2 | HEK counter1 | KCC2 ouabain | HEK counter2
CCOC(=O)C1(CCCc2ccccc2)CCN(Cc2cnc(C)s2)CC1 | -13 | i | -4.9* | i | i | i | ? | 0.0056 | ? | 0.0082 | 0.024 | 0.0089
O=C(NNC(=O)c1sccc1-n1cccc1)c1ccc(F)cc1 | -7 | i | / | i | i | i | 0.011 | 0.017* | 0.035 | ? | 0.026* | 0.012
O=c1[nH]cncc1OCc1ccccc1 | / | / | / | / | / | i | / | / | / | / | / | /
Cc1ccc(OCc2n[nH]c(=S)n2C2CCCCC2)cc1 | -3 | i | 13* | i | i | i | ? | 0.043* | 0.045* | 0.026* | 0.042* | 0.03*
Cc1cc(C(C)(C)C)ccc1OCCN1CCCC1 | -6 | i | / | i | i | i | 0.0087 | 0.006 | 0.029 | 0.0067 | 0.02 | ?
O=C(/C=C/c1ccc2c(c1)OCO2)Nc1cc(S(=O)(=O)N2CCOCC2)ccc1N1CCOCC1 | -3 | i | 0.082 | i | i | i | / | / | / | / | / | /
Cc1ccc(NC(=O)OCCN2CCN(Cc3ccccc3)CCC2=O)cc1 | -9 | i | -1.8 | i | i | i | / | / | / | / | / | /
